Bioassay records from PubChem.
TRPC6 act – activators of mouse TRPC6 channel | Q61143 | HEK293-TRPC6 membrane potential dye fluorescence; stronger effect = higher value | B-score at 10 µM | 310,000 tested, 0.13% active;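 active = B-score of the integrated fluorescence ratio above library mean plus 3 SD, and starting fluorescence ratio within library mean plus 5 SD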;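 note: higher score means more depolarization so channel activation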
TRPC4 potent – TRPC4 (mouse) allosteric potentiation; Q9QUQ5; HEK293 TRPC4beta/mu-opioid, DAMGO EC20, Fluo-4 Ca2+ flux; stronger effect = higher value; B-score at 10 µM; 310,000 tested, 0.42% active;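 active = B-score of calcium response area above 5 SD of library B-scores, with initial fluorescence ratio within 5 SD of library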
TRPC4 inh – blocks the mouse TRPC4 cation channel; Q9QUQ5; HEK293 TRPC4beta/mu-opioid, DAMGO-evoked Fluo4 calcium flux; stronger effect = lower value; B-score at 10 µM; 300,000 tested, 0.39% active; AID 2247;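 active = B-score over 3 SD under the library average, no early fluorescence shift, positive overall ratio signal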
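Assay system: TRPC4beta/mu-opioid receptor HEK293 cell line; compound dosing: single concentration per test compound; detection: Fluo4 Ca2+ flux fluorescence; evaluation: per-well B score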
TRPC4 act – activators of mouse TRPC4 channel; HEK293 TRPC4beta/mu-opioid, Fluo4 calcium fluorescence; stronger effect = higher value; B-score at 10 µM; 310,000 tested, 0.49% active; AID 2237;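 active = B-score above 5 SD of library B-scores, and initial fluorescence ratio not above library mean plus 5 SD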;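 note: positive B-score marks a calcium rise read as TRPC4 activation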
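System – HEK293 cells stably co-expressing mouse TRPC4beta and mu-opioid receptor · Signal – Fluo4 calcium-sensitive dye fluorescence, kinetic, 1 Hz baseline · Benchmarks – buffer (low) and maximal DAMGO (high) · Read-out – B score of integrated fluorescence ratio per well · Incubation – dye loading 45 min room temperature, 110 s kinetic read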
TRPC6 inh – inhibitors of mouse TRPC6 channel. AID 2553. HEK293-TRPC6, membrane potential dye, ACh-evoked depolarization; stronger effect = lower value. B-score at 10 µM. Q61143. 310,000 tested, 1.1% active;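 active = B-score under library mean minus 3 SD, initial fluorescence not abnormally high, positive integrated signal ratio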;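 note: B-score derived from integrated fluorescence ratio over the kinetic read; more negative B-score means stronger inhibition of depolarization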
Kir21 block – blocks the mouse Kir2.1 inward-rectifier potassium channel; 310,000 tested, 0.85% active; B-score at 10 µM; AID 1672; HEK293-Kir2.1, FluxOR thallium flux fluorescence; stronger effect = lower value;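 active = fluorescence ratio B-score at or below minus 3 SD of library scores, with starting-brightness B-score within 2 SD, cut at about -4.2 in these data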;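 note: channel flux triggered by added potassium and thallium sulfate stimulus; B-score of peak minus minimum fluorescence over baseline after thallium stimulus; more negative B-score means stronger Kir2.1 block with less thallium influx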
Target sequence (P35561 whole entry, looked up): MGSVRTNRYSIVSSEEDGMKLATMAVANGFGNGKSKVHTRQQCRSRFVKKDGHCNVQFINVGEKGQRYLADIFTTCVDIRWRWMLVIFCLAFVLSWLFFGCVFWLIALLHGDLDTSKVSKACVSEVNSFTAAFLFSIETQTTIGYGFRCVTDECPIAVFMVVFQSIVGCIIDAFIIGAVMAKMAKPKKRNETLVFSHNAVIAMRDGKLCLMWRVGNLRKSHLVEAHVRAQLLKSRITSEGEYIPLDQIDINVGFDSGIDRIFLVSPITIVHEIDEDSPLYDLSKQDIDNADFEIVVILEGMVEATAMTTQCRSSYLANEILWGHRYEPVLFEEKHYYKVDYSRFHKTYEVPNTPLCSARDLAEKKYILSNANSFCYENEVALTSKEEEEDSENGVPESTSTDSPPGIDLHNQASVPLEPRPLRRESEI
Each line names hits and unclear results; the compound was inactive in the other large screens. Rows were chosen to be rich in hits. Some 2.9% of all compounds tested hit in one or more screens of this group.

COc1ccc(COc2ccccc2C(=O)NCc2ccccc2)cc1F	none
O=C(C1CCN(S(=O)(=O)c2ccccc2[N+](=O)[O-])CC1)N1CCOCC1	none
O=C(CN1CCN(Cc2ccc(Cl)cc2)C1=O)NCCCN1CCOCC1	none
COC(=O)CSC1=NS(=O)(=O)c2ccccc21	Kir21 block -5.81
O=C(c1c[nH]c2ccccc12)N1CCN(Cc2ccccc2)CC1	none
O=C(O)C1C2C=CC(C2)C1C(=O)NC1CCN(Cc2ccccc2)CC1 (configuration not stated)	TRPC4 act 122
CCN1CCN(c2ccc(S(=O)(=O)N3CCOCC3)cc2NC(=O)c2ccccc2OC(F)F)CC1	TRPC4 act 131
CCn1c(CCNC(=O)c2ccco2)nc2ccccc21	none
Cc1ccc(C(=O)N2CCN(Cc3ccc4c(c3)OCO4)CC2)c(Cl)c1	none
CCCc1nc(SCC(=O)N2CCOCC2)c2c(C)c(C)sc2n1	none
Cc1ccc(CSCCNS(=O)(=O)c2ccc(C)cc2)cc1	Kir21 block -5.5
COc1cc(C)nc(NCc2ccccc2)n1	none
COc1cc(NS(=O)(=O)c2ccc(NC(=O)CCC(=O)O)cc2)nc(OC)n1	TRPC4 potent 10
CC(Sc1nc2ccccc2s1)C(=O)NC1CCCc2ccccc21 (configuration not stated)	Kir21 block -5.8
COc1cc(C2CC(=O)N(CC(=O)NCC3CCCO3)c3ccccc3S2)cc(OC)c1OC (configuration not stated)	none
COC(=O)C1=C(C)N(C)C(=O)NC1c1ccsc1 (configuration not stated)	none
Nc1nc(Nc2cccc(C(F)(F)F)c2)nc(C(F)(F)F)n1	TRPC6 inh -6.1
COc1ccc(-c2nn(C)c3sc(C(=O)NCCN(C)C)cc23)cc1OC	none
CCCCOc1ccc(S(N)(=O)=O)cc1	none
Cc1sc2nc(SCC(=O)N(C)c3ccccc3)n(C)c(=O)c2c1C	none
Cc1nn(-c2nnc(NCc3ccccc3)nn2)c(C)c1Br	TRPC4 potent 17
CCCOc1ccc(Br)cc1CSC(=N)N	Kir21 block -8.2
CCCCC1C2=C(CC(C)(C)CC2=O)OC2=C1C(=O)CC(C)(C)C2	TRPC4 potent 14
CC(C)(C)c1cc(C(=O)NCc2cc(F)cc3c2OCOC3)n(Cc2ccccc2)n1	TRPC4 potent 13
COc1ccccc1Nc1cc(C(=O)NCCCN2CCOCC2)c2ccccc2n1	none
CCCOc1ccc(Cn2c(=O)oc3ccc(C)cc32)cc1	none
O=C(NC1CCN(Cc2ccccc2)CC1)c1cccc(Br)c1	Kir21 block -4.6
Fc1ccc(-c2cc(C(F)(F)C(F)F)[nH]n2)cc1	TRPC4 act 71
O=C(c1cccc(S(=O)(=O)N2CCc3ccccc32)c1)N1CCN(c2ccccn2)CC1	TRPC6 act 16
O=C(c1nc2ccc(Cl)cn2c1CNCC[C@@H]1C[C@@H]2C=C[C@H]1C2)N1CCCCCCC1	TRPC4 act 64
O=C(COC(=O)c1ccccc1C(=O)N1CCN(c2ccccc2)CC1)Nc1ccc(F)cc1	TRPC4 potent 17
COc1ccc(C(CNC(=O)c2cccc(NS(=O)(=O)c3ccc(Br)cc3)c2)N(C)C)cc1 (configuration not stated)	TRPC4 act 154
CN1CCN(Cc2nc3c(c(=O)[nH]c(=O)n3C)n2CCc2ccccc2)CC1	none
C=CCOc1ccc(C2C(C(=O)c3ccc(C)o3)=C(O)C(=O)N2Cc2cccnc2)cc1 (configuration not stated)	none
CN(C(=S)NC(=O)CCCOc1ccc(Cl)cc1Cl)c1ccccc1	Kir21 block -4.9
COc1cc(SC)ccc1C(=O)NCCCn1ccnc1	none
C=CCc1ccc(OCC(O)CN2CCN(Cc3ccc(Cl)cc3)CC2)c(OC)c1 (configuration not stated)	TRPC4 potent 10, Kir21 block -8.3
CCN(CC)CCNC(=O)c1cc2c(-c3cccc(OC)c3)nn(C)c2s1	TRPC4 potent 17
CC(C)Cn1c(-c2cccs2)nc2ccccc21	Kir21 block -4.5
CC1(C)Cc2c(cnn2-c2ccc(F)cc2)C(NC(=O)CN2CCCCC2=O)C1 (configuration not stated)	none
C=CCn1c(CSCc2ccc(C)cc2)nnc1SCC(=O)NCc1ccccc1	none
CN(Cc1ccccc1)C(=O)c1ccccc1Br	none
Cc1ccc(/C=C/C(=O)NCc2cccs2)c(C)c1	none
CN1CCN(Cc2nc3c(c(=O)[nH]c(=O)n3C)n2Cc2c(F)cccc2Cl)CC1	TRPC4 potent 20, TRPC4 act 80
O=C1CC(N2CCc3ccccc32)C(=O)N1c1ccc(F)cc1 (configuration not stated)	none
Cc1nnc(SCC(=O)Nc2nccs2)n1N	none
CC1CCCCN1Cc1c(O)ccc2c(=O)c(-c3nc4ccccc4s3)c(N)oc12 (configuration not stated)	none
CC(C)c1ccc(OCc2ccc(C(=O)N3CCCC3)o2)cc1	TRPC4 potent 42
COc1ccc2sc3ccccc3c(=O)c2c1	none
Cc1noc(C)c1-c1nc(CS(=O)(=O)c2ccccc2)no1	none
c1ccc(-c2nc(NCc3ccco3)c3ccccc3n2)nc1	TRPC4 inh -6
CCOc1ccc(N2C(=O)CN(CC(=O)OC)C2=S)cc1	none
Cc1ccc(C)c(NC(=S)NC(C)C(c2ccccc2)N2CCN(C)CC2)c1 (configuration not stated)	none
CCCN(CCC)S(=O)(=O)c1ccc(NS(=O)(=O)c2ccc(F)cc2)cc1	none
CCN1C(=O)/C(=C/N(C(C)=O)c2ccccc2)N(c2ccccc2)C1=S	Kir21 block -4.5
CCOc1cc(/C=C2\CN(CC)C/C(=C\c3ccc(O)c(OCC)c3)C2=O)ccc1O	TRPC4 potent 17
OCCNCc1cc(Br)ccc1OCc1ccccc1	none
CCOC(=O)C1(CCCc2ccccc2)CCN(Cc2cnc(C)s2)CC1	TRPC4 act 74
Oc1ccc(-c2csc(-c3cccnc3)n2)cc1O	none
